# Reference: PubChem BioAssay AID720717 (ICCB-Longwood Screening Facility, Harvard Medical School, 2013)
# Where “and” joins values, the source holds several entries; their conditions need not be identical. Equal values may be shown once. The whole screen tested about 51,000 compounds, of which about 150 (0.29%) were called active. What follows is part of a selection rich in actives, with near analogues and random picks from the rest. A number with no mark means an inactive call.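 Rule for the calls: active = both repeat wells score below -2 in polarization z-score versus plate sample wells, excluding overly bright wells; inactive = the rest.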
# System: LANA (ORF73) N-terminal peptide binding to nucleosomes, Human herpesvirus 8
# Assay: LANA N-terminal peptide–nucleosome interaction blockers – biochemical, fluorescence polarization, FITC-LANA1-23, chicken nucleosomes, primary screen (AID 720717)
# Details: FITC-LANA1-23 / chicken nucleosome fluorescence polarization; hits give low values
# In short: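 Test system: purified chicken nucleosomes with FITC-labelled LANA N-terminal peptide (1-23); Input: 240 nM purified chicken nucleosomes (480 nM peptide binding sites), final; Medium: TEN-BT buffer, pH 7.5; Timing: 10–45 min, room temperature; Technique: fluorescence polarization, 480 nm excitation, 535 nm parallel and perpendicular emission; Replication: duplicates.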
row,Structure (SMILES),z-score
1,Cc1cccc(-n2nc(C)c3c(C)cc(=O)oc32)c1,0.165
2,Cc1ccc2c(c1)-c1onc(C(=O)N3CCCCC3)c1CO2,-1.74
3,CCC(=O)N1CCc2cc(S(=O)(=O)NCC(OC)OC)ccc21,0.461
4,OCc1cccnc1Sc1ccccc1,0.147
5,Cc1cc(C)c2nc(C(F)(F)F)nc(NCc3ccc4c(c3)OCO4)c2c1,2.86
6,COc1ccc(Cn2ccc3nc4ccn(Cc5ccc(OC)cc5)c(=O)c4cc3c2=O)cc1,0.327
7,CC1=CCCC(C)(C)C1/C=C/C(C)=N/O (configuration not stated),-1.1
8,CC(=O)N1c2ccccc2NC(=O)C1CC(=O)Nc1cccc(C)c1 (configuration not stated),2.28
9,O=C(O)C1CCN(Cc2ccc(Cl)cc2)CC1,-0.653
10,Cc1ccc(C(=O)N2CCCN(C)CC2)o1,-1.2
11,C[C@]12CCC(=O)C=C1C=CC1C2CC[C@@]2(C)C1CC[C@@]21CCC(=O)O1 (some centres not stated),0.0125 and 0.276
12,O=C(CSc1ncccn1)N1CCCC1,-0.327
13,CN(C)CCNC(=O)c1ccc(/C=C2\SC(=S)N(C)C2=O)cc1,1.24
14,O=C(COc1ccccc1)n1c(=O)oc2ccccc21,-1.36
15,CN(C)C(=O)CN1CCC(N2CCCCC2)CC1,-0.624
16,O=c1[nH]cc(S(=O)(=O)N2CCc3ccccc32)c(=O)[nH]1,-0.177
17,CCN(CC)S(=O)(=O)c1ccc2c(c1)CC(C)N2C(=O)C1CC1 (configuration not stated),1.02
18,O=C(O)COc1ccc(CN2CCCC2)cc1,0.199
19,O=C(CSc1nc2ncccc2o1)NCc1ccco1,0.0485
20,O=C(CC1OCCN(Cc2ccccc2)C1=O)Nc1ccc(F)cc1 (configuration not stated),0.194
21,Cc1ccc(C(=O)CSc2nnc3[nH]c(=O)c(C)nn23)cc1,-1.31
22,CCc1ccc(NS(=O)(=O)c2cnn(CC)c2)cc1,-1.21
23,CC(C)NC(=S)N/N=C/c1ccn[nH]1,0.944
24,O=S(=O)(c1cnc[nH]1)N1CCN(Cc2ccccc2)CC1,-0.596
25,COc1ccc(C(=O)Nc2ccccc2C(=O)NCc2ccco2)cc1,0.333
26,CN(Cc1ccccc1)c1ncnc2c1nc1n2CCCCC1,-0.37

row,Structure (SMILES),z-score
1,Nc1nonc1-n1nnc(C(=O)N=Nc2c(O)[nH]c3ccc(Br)cc23)c1-c1ccccc1,0.712
2,Cc1sc(-c2cccs2)nc1O,-0.538
3,Cc1ccc(C(=O)Nc2nc3ccc(S(N)(=O)=O)cc3s2)cc1C,-0.589
4,C/C(=N/NC(=O)Cc1cc(=O)[nH][nH]1)c1ccc(Cl)cc1,-0.559
5,CC(Oc1ccccc1)c1ccnc2ncnn12 (configuration not stated),1.01
6,O=C1C2C3C=CC(C3)C2C(=O)N1C1CC2CCC1C2 (configuration not stated),-0.407
7,CC(=O)Nc1ccc(NCC(O)Cn2ccc3ccccc32)cc1 (configuration not stated),1.77
8,Cc1ccc(NC(=O)CSC2=NC(=O)CC(=O)N2)cc1,-0.876
9,CCOc1ccc(/C=N/NC(=O)Cc2cc(=O)[nH][nH]2)cc1,-1.01
10,CCS(=O)(=O)N1CCCC(c2nc3c(nnn3Cc3ccc(C)cc3)c(=O)[nH]2)C1 (configuration not stated),-1.1
11,C=CCOC(=O)c1cc(-c2ccc(/C=C3/NC(=S)NC3=O)o2)ccc1Cl,0.594
12,Cc1sc2nc(C)n(NC(N)=O)c(=O)c2c1C,0.328
13,COC(=O)c1ccccc1NC(=O)C(F)(F)F,-0.55
14,COc1ccc(CCN(C)C2CCNCC2)cc1OC,-0.052
15,O=C1OC(c2ccco2)=N/C1=C1/C=C(c2cccs2)Oc2ccccc21,-0.0915
16,O=C(O)/C=C\C(=O)NCc1ccc2c(c1)OCO2,0.273
17,CS(=O)(=O)C1=NSC2=NC(=O)/C(=C\c3ccco3)C(=N)N21,-0.748
18,O=S1(=O)CCC(S(=O)(=O)N2CCCC2)C1 (configuration not stated),-0.472
19,Nc1no[n+]([O-])c1C(=O)NCCO,0.91
20,O=C(CNc1ccc(C(=O)O)cc1)NCc1ccc2c(c1)OCO2,0.298
21,CC1CCC(NC(=O)CCCn2ncn3c(cc4occc43)c2=O)CC1 (configuration not stated),0.64
22,CCOC(=O)c1cc(-c2ccc(C)cc2)n(CCC(=O)Nc2nccs2)c1C,0.181
23,CC(CC(=O)NN)C1(O)CCCCC1 (configuration not stated),0.05
24,C(=N\N(Cc1ccccc1)Cc1ccccc1)/c1ccco1,-1.14
25,CN(C)c1ccc(-c2nnc(-c3cccnc3)o2)cc1,-0.139
26,CN1C(C)(C)CC(NC(=O)Nc2ccc(F)cc2)CC1(C)C,0.033
